Laboratory results reported in ChEMBL document CHEMBL1130028, “A comparison of structure-activity relationships between spermidine and spermine analogue antineoplastics” (J Med Chem, 1997).

Assays:
L1210 [1] = experiment: Percentage of spermidine (after 48 hr exposure to 100 uM) in L1210 cells.
[2] = target: T1, S-adenosylmethionine decarboxylase proenzyme 1 (Mus musculus) (UniProt P0DMN7); experiment: Effect on S-Adenosyl-methionine decarboxylase (AdoMetDC) tested at 1 uM at 6 hour in L1210 cells; assay type: functional, cell-based
T1 sequence (whole entry): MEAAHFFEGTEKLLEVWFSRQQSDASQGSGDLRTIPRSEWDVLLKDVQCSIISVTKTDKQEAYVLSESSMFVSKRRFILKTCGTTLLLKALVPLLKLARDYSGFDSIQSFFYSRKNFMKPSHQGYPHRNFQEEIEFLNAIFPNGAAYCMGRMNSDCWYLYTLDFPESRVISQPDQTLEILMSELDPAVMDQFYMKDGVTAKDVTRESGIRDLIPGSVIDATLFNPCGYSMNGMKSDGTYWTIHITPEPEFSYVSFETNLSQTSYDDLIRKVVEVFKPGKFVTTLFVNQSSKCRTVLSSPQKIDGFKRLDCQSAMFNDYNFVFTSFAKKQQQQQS
Outline: (§1)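 L1210 cells were exposed to 1 μM analogue, for 4 h (ODC) or 6 h (AdoMetDC). Activity was measured as 14CO2 released from [14C]carboxyl-labelled L-ornithine (ODC) or S-adenosyl-L-methionine (AdoMetDC) and given as percent of untreated control. Each run included DEHSPM-treated positive controls. Values are the mean of at least three experiments.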

L1210 [3] = experiment: Growth inhibitory activity against L1210 cells (48h); assay type: functional, cell-based; settings: Mus musculus, L1210, 48 h
Outline: (§2)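 Murine L1210 leukemia cells were kept in log growth in RPMI-1640 with 10% fetal calf serum or NuSerum, HEPES-MOPS buffer and 1 mM aminoguanidine. IC50 is the concentration giving 50% of untreated control growth, as the mean of at least two experiments.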

L1210 [4] = experiment: Percentage of spermidine (after 48 hr exposure to 500 uM) in L1210 cells.
L1210 [5] = experiment: Percentage of spermine (after 48 hr exposure to 100 uM) in L1210 cells.; assay type: functional, Mus musculus
Outline: (§3)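 Log-phase L1210 cells were treated for 48 h with analogue at two concentrations. Cells were washed twice in cold RPMI-1640 and extracted with 0.6 N HClO4. Putrescine, spermidine and spermine were quantified by HPLC of dansyl derivatives and given as percent of untreated controls. Runs were in triplicate with untreated controls.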

L1210 [6] = experiment: Percentage of putrescine after 48 hr exposure to the compound (500 uM ) in L1210 cells; assay type: functional, Mus musculus
Outline: as §3

L1210 [7] = experiment: Percentage of spermine (after 48 hr exposure to 500 uM) in L1210 cells.; assay type: functional, Mus musculus
Outline: as §3

L1210 [8] = experiment: Intracellular levels in L1210 cells following 500 uM exposure.; assay type: functional, Mus musculus
Outline: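 L1210 cells were grown 48 h in medium containing 500 μM analogue. Cellular contents were analysed by HPLC of dansyl derivatives and given as pmol/10^6 cells, as parent drug and metabolites with the % of total drug in the cell.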

[9] = Effect on ornithine decarboxylase (ODC) tested at 1 uM at 4 hour in L1210 cells; assay type: functional, Mus musculus
Outline: as §1

[10] = Binding affinity values for polyamine transporter was determined
[11] = target: Spermidine/spermine N(1)-acetyltransferase (SAT) (Mus musculus) (UniProt Q6P8J2+P48026); experiment: Effect on Spermidine/Spermine-Acetyltransferase (SSAT ) at 10 uM at 48 hour in L1210 cells; assay type: functional, cell-based
Outline: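 L1210 cells were exposed to 10 μM triamine for 48 h. SSAT activity was taken as [14C]N1-acetylspermidine formed from spermidine and [14C]acetyl-CoA, given as percent of untreated control. DENSPM-treated cells served as positive control. Values are the mean of at least three experiments.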

L1210 [12] = experiment: Growth inhibitory activity against L1210 cells (96h); assay type: functional, cell-based; settings: Mus musculus, L1210, 96 h
Outline: as §2

L1210 [13] = experiment: Percentage of putrescine (after 48 hr exposure to 100 uM) in L1210 cells.; assay type: functional, Mus musculus
Outline: as §3

Spermidine/spermine N(1)-acetyltransferase (SAT) (Mus musculus), sequence (P48026 whole entry, looked up): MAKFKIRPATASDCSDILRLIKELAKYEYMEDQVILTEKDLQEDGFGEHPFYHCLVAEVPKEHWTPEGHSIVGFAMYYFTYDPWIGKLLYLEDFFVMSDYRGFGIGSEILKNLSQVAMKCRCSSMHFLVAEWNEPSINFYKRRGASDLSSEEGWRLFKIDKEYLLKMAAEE
Spermidine/spermine N(1)-acetyltransferase (SAT) (Mus musculus), sequence (Q6P8J2 whole entry, looked up): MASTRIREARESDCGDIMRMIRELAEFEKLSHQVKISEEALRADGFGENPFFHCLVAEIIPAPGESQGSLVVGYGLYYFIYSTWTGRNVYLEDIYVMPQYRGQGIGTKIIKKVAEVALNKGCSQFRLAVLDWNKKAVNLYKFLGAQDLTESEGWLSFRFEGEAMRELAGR

| Compound | Spermidine % (L1210 [1]) [%] | AdoMetDC [2] [%] | IC50 (L1210 [3]) [µM] | Spermidine % (L1210 [4]) [%] | Polyamine (L1210 [5]) [%] | Polyamine (L1210 [6]) [%] | Polyamine (L1210 [7]) [%] | Picoequivalents of amine/10e6 cells (L1210 [8]) | ODC [9] [%] | Ki [10] [µM] | SSAT [11] [%] | IC50 (L1210 [12]) [µM] | Polyamine (L1210 [13]) [%] |
| --- | --- | --- | --- | --- | --- | --- | --- | --- | --- | --- | --- | --- | --- |
| CCNCCCNCCCCN | 25 | 58 | > 100 | 14 | 80 | 0 | 53 | 16990 | 10 | 8.6 | 430 | 4 | 0 |
| CCCNCCCNCCCNCCC | 76 | 99 | > 100 | 71 | 96 | 68 |  | 15010 | 100 | 125 | 220 | 60 | 70 |
| CCCNCCCCCNCCCCNCCC | 40 | 86 | 100 | 31 |  | 0 |  | 15150 | 83 | 75 | 80 | 1.2 | 0 |
| NCCCCNCCCCN | 4 | 54 | > 100 | 2 | 32 |  | 21 |  | 11 | 3.4 | 430 | 3 | 0 |
| CCCNCCCCNCCCN | 33 | 64 | > 100 | 16 |  | 0 | 95 | 19590 | 14 | 8.5 | 500 | 55 | 0 |
| CCCNCCCCNCCCCNCCC | 19 | 123 | > 100 | 7 |  | 0 |  | 15990 | 86 | 67 | 420 | 6 | 0 |
| CCNCCCNCCCN |  | 58 | > 100 |  |  |  |  |  | 42 | 34 | 390 | > 100 |  |
| NCCCCNCCCN [SPERMIDINE] |  | 43 | > 100 |  |  | 0 |  |  | 16 | 2.2 | 160 | > 100 | 0 |
| CNCCCCNCCCNC | 5 | 68 | > 100 | 0 | 58 | 0 | 54 | 16090 | 22 | 5.1 | 270 | 1.7 | 0 |
| CCCNCCCNCCCN | 29 | 38 | > 100 | 15 | 56 | 0 | 49 | 17710 | 33 | 33 | 470 | 100 | 0 |
| CNCCCNCCCNC | 9 | 41 | > 100 | 6 | 58 | 0 | 48 | 18400 | 17 | 60 | 250 | 4.8 | 0 |
| CCNCCCCNCCCN | 26 | 54 | > 100 | 15 | 84 | 0 | 61 | 17990 | 17 | 7 | 400 | 40 | 0 |
| CCCNCCCCCNCCCCCNCCC | 73 | 123 | > 100 | 69 | 97 | 51 |  | 13910 | 73 | 87 | 90 | 6 | 59 |
| CNCCCCNCCCCNC | 3 | 86 | > 100 | 0 |  | 0 |  | 20340 | 20 | 5.5 | 510 | 0.9 | 0 |
| NCCCCCNCCCCCN | 0 | 88 | 100 | 0 | 33 | 0 | 20 |  | 16 | 14 | 90 | 0.4 | 0 |
| NCCCCCNCCCCN | 1 | 57 | > 100 | 0 | 53 |  | 35 |  | 19 | 1.4 | 410 | 0.18 | 0 |
